Screening results: PubChem, Johns Hopkins Ion Channel Center
Shown are actives, neighbours in structure and some others; about 2.9% of the full set was active somewhere.
TRPC4 PAM – allosterically enhances the mouse TRPC4 cation channel; HEK293 TRPC4beta/mu-opioid, DAMGO EC20, Fluo-4 Ca2+ flux; stronger effect = higher value; B-score at 10 µM; 0.42% of 310,000 active; AID 2227;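 active means B-score of calcium response area above 5 SD of library B-scores, with initial fluorescence ratio within 5 SD of library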
TRPC6 act – activates the mouse TRPC6 cation channel. AID 2550. B-score at 10 µM. 0.13% of 310,000 active. Q61143. HEK293-TRPC6 membrane potential dye fluorescence; stronger effect = higher value;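 active means B-score of the integrated fluorescence ratio above library mean plus 3 SD, and starting fluorescence ratio within library mean plus 5 SD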;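 further: higher score means more depolarization so channel activation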
Target sequence (Q61143 whole entry, looked up): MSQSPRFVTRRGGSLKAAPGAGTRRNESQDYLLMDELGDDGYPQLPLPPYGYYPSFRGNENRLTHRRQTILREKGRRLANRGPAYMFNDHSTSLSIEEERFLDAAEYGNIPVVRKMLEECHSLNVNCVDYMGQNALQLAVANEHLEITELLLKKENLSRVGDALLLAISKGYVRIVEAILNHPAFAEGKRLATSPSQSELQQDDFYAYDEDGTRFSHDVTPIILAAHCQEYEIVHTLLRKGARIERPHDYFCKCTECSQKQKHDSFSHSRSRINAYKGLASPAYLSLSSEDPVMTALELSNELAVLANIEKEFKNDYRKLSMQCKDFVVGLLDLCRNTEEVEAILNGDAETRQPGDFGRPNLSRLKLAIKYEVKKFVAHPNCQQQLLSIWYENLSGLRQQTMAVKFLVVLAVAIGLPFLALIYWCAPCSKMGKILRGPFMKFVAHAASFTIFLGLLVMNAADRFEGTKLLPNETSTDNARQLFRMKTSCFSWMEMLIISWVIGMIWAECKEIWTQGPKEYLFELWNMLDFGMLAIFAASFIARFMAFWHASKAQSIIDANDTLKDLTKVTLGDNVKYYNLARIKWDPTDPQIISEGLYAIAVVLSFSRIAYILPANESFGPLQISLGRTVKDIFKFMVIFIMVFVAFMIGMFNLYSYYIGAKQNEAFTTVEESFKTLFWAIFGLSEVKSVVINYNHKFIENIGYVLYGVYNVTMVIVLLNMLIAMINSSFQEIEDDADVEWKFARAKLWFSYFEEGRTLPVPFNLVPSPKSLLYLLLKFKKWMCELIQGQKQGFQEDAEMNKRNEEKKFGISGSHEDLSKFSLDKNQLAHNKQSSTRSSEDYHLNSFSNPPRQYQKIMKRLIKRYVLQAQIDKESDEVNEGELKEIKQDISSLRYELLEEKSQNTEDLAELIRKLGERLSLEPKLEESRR
Kir21 inh – inhibitors of mouse Kir2.1 inward-rectifier potassium channel | P35561 | HEK293-Kir2.1, FluxOR thallium flux fluorescence; stronger effect = lower value | B-score at 10 µM | 0.85% of 310,000 active;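 active means fluorescence ratio B-score at or below minus 3 SD of library scores, with starting-brightness B-score within 2 SD, cut at about -4.2 in these data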;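 further: channel flux triggered by added potassium and thallium sulfate stimulus; B-score of peak minus minimum fluorescence over baseline after thallium stimulus; more negative B-score means stronger Kir2.1 block with less thallium influx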
TRPC4 inh – TRPC4 (mouse) channel inhibition | Q9QUQ5 | HEK293 TRPC4beta/mu-opioid, DAMGO-evoked Fluo4 calcium flux; stronger effect = lower value | B-score at 10 µM | 0.39% of 300,000 active;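 active means B-score over 3 SD under the library average, no early fluorescence shift, positive overall ratio signal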
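System: stable TRPC4beta/mu-opioid receptor HEK293 cells; Dosing: single-point compound dosing; Measured by: Fluo4 Ca2+ flux fluorescence; Read-out basis: per-well B score of integrated baseline-normalized Fluo4 ratio.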
TRPC6 inh – mouse TRPC6 channel inhibition; HEK293-TRPC6, membrane potential dye, ACh-evoked depolarization; stronger effect = lower value; B-score at 10 µM; 1.1% of 310,000 active;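 active means B-score under library mean minus 3 SD, initial fluorescence not abnormally high, positive integrated signal ratio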;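 further: B-score derived from integrated fluorescence ratio over the kinetic read; more negative B-score means stronger inhibition of depolarization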
TRPC4 agonist – opens the mouse TRPC4 cation channel; HEK293 TRPC4beta/mu-opioid, Fluo4 calcium fluorescence; stronger effect = higher value; AID 2237; Q9QUQ5; 0.49% of 310,000 active; B-score at 10 µM;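 active means B-score above 5 SD of library B-scores, and initial fluorescence ratio not above library mean plus 5 SD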;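 further: positive B-score marks a calcium rise read as TRPC4 activation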
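Assay system: HEK293 stable line with TRPC4beta plus mu-opioid receptor. Times: dye 45 min RT, read 110 s. Measured by: kinetic Fluo4 calcium fluorescence. Measure: B score of integrated ratio. Controls: assay buffer as low control, maximal DAMGO as high control.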
Each line names hits and unclear results; the compound was inactive in the other large screens; ! = not confirmed by another sample.

Cc1ccc(NC(=O)CSc2nnc(-c3ccco3)c(-c3ccco3)n2)cc1	none
CC1(C)CC(NC(=O)c2cc(COc3cccc(C(F)(F)F)c3)on2)CCO1 (stereo not given)	TRPC4 inh -6
Cc1cc(C)nc(N/N=C/c2sccc2C)n1	none
CCOc1ccc(Br)cc1/C(C)=N\NC1=NCCN1	TRPC4 agonist 82
O=C(Nc1cccc(Cl)c1)N1CCN2C(=O)c3ccccc3C12c1ccccc1 (stereo not given)	TRPC4 inh -6
Cc1csc(NC(=O)c2ccc(COc3ccccc3)o2)n1	none
CC1CCC(C(C)C)C(OC(=O)CSc2nccc(=O)[nH]2)C1 (stereo not given)	none
O=C1OCCN/C1=C\C(=O)c1ccc(Cl)cc1	none
CCn1c(COc2ccccc2OC)nc2ccccc21	none
O=S(=O)(/N=C(/Nc1ccc(F)cc1F)c1ccccc1)c1ccccc1	none
CNCC[C@H](Oc1cccc2ccccc12)c1cccs1	Kir21 inh -9.1, TRPC6 inh -5.7!
N#Cc1c(NC(=O)CSc2nc(N)cc(=O)[nH]2)sc2c1CCCC2	none
CCN(Cc1ccccc1)C1CCN(Cc2ccc(SC)cc2)CC1	Kir21 inh -4.64
Cc1cc(NCC2CCCCC2)nc2ccccc12	none
CCN(CC(=O)NCc1cccs1)C(=O)C(c1ccccc1)c1ccccc1	none
Fc1ccc(C(c2nnnn2Cc2ccco2)N2CCN(C3CCCCC3)CC2)cc1 (stereo not given)	TRPC4 agonist 196
CC1(c2ccc(OC(F)F)cc2)NC(=O)N(CC(=O)Nc2ccc(OC(F)F)cc2)C1=O (stereo not given)	TRPC4 agonist 54
CCn1cc(CCCC(=O)NCc2ccccc2OC)c2ccccc21	none
O=C(NNS(=O)(=O)c1ccc(F)cc1)C1CCN(S(=O)(=O)c2ccccc2)CC1	none
CC1(C)C(=O)NC(=O)N1Cc1ccccc1	TRPC4 agonist 76
OC1(c2cccs2)CN(c2ccc(Cl)cc2)C2=[N+]1CCCS2 (stereo not given)	none
O=C(NCCc1ccccn1)C(F)(F)C(F)(F)C(F)(F)C(F)(F)C(F)(F)C(F)(F)C(F)(F)C(F)F	TRPC4 agonist 165
Cc1nnc(C)c2c(C)n(-c3ccccc3N)c(C)c12	none
CCOCCCNCc1cc(Br)ccc1OCc1ccccc1	TRPC4 inh -6
Cc1cccc(NC(=S)N(CCCN2CCCC2)Cc2cccn2Cc2ccc(Cl)cc2)c1	Kir21 inh -5.32
O=S(=O)(c1ccc(Cl)cc1)N1CCN(C2CCN(Cc3ccccc3)CC2)CC1	none
NC(=O)c1ccc(/C(N)=N/S(=O)(=O)c2cc(C(F)(F)F)cc(C(F)(F)F)c2)cc1	none
CCCN(CCC)CCCNC(=S)Nc1ccc2nc3n(c(=O)c2c1)CCCCC3	TRPC4 PAM 14
Cc1cc(C)c(OCCNCc2ccccc2)c(C)c1	Kir21 inh -5
N#Cc1ccsc1NC(=O)CN(Cc1ccccc1)Cc1ccccc1	Kir21 inh -4.8
Cc1cc(NC(=O)C(C)SCC(=O)O)no1 (stereo not given)	none
Cc1ccsc1C1Nc2ccccc2-c2nc3ccccc3n21 (stereo not given)	none
COc1ccc(S(=O)(=O)N2CCC3(CC2)CC(=O)c2ccccc2O3)cc1C	none
CC(C)(C)c1ccccc1OCCOCCN1CCCCCC1	none
Cc1ccc(C(=O)N/C(=C\c2cn(S(=O)(=O)N(C)C)c3ccccc23)C(=O)NCCCN2CCOCC2)cc1	none
C[C@@H]1NC(=O)[C@H](CCC(=O)O)NC(=O)c2cc([N+](=O)[O-])cc(F)c2NCCC[C@@H](C(N)=O)NC1=O	none
CNC[C@H](CC1CCCCC1)NC[C@H](Cc1ccccc1)NCCC12CC3CC(CC(C3)C1)C2	Kir21 inh -8.2, TRPC4 agonist 152
CCOC(=O)C[C@H]1c2ccccc2S(=O)(=O)N1C1CC1	none
COc1ccc(C2Nc3ccccc3C(=O)N2Cc2ccco2)cc1COc1ccc(NC(C)=O)cc1 (stereo not given)	TRPC4 agonist 110
CCCCN(C)C(=O)c1cn(C)c2ccc(S(=O)(=O)N(C)C)cc2c1=O	TRPC4 PAM 14
Cc1cc(N/N=C/c2ccccc2Cl)nc(NCc2ccccc2)n1	none
O=C(NC1CCN(Cc2ccccc2)CC1)c1ccccc1OCc1ccccc1	Kir21 inh -4.3
CC(C)[C@H](NC(=O)c1cccc(CN(Cc2ccccc2)C(=O)c2ccccc2)c1)C(=O)O	none
COc1ccc(Nc2cc(C)nc(NCc3ccccc3)n2)cc1	Kir21 inh -14
O=C(CSc1ccccc1)NCc1ccccn1	none
CCOC(=O)C1(CCc2ccccc2)CCN(Cc2ccc(O)cc2)CC1	Kir21 inh -4.5, TRPC4 inh -6, TRPC4 agonist 49
CCCCN(C)CCNC(=S)Nc1ccc2nc(N3CCN(CC)CC3)cc(C)c2c1	TRPC4 PAM 16
Cc1ccc(C(C)C)c(OCCCN2CCc3ccccc3C2)c1	Kir21 inh -9.02
Cc1cc(NCCN2CCCCC2)n2c(nc3ccccc32)c1C#N	TRPC6 inh -8.11
C=CCc1cc(Cl)ccc1OCCCNCCO	TRPC4 PAM 14, Kir21 inh -5.4
O=c1oc2ccccc2c(O)c1/C=N/c1ncccn1	none
Cc1ccc(Nc2cc(C)nc(NCc3ccccc3)n2)cc1	Kir21 inh -5.5
C=CCc1cc(Cl)ccc1OCCOCCNCCOC	Kir21 inh -5.9
CC(Sc1nnc(N)s1)C(=O)NC1CCCCC1C (stereo not given)	none
OC12CCCCC1C(c1ccc3c(c1)OCO3)N(Cc1ccc(F)cc1)CC2 (stereo not given)	TRPC4 agonist 48
CC(=O)c1cccc(S(=O)(=O)Nc2cccnc2)c1	none
CCO[C@H]1OC(C(=O)N2CCCCCCC2)=C[C@@H](c2coc3ccccc3c2=O)[C@@H]1CCCO	none
N=c1n(CCN2CCCCC2)c2ccccc2n1CC(=O)c1ccc(Cl)c(Cl)c1	Kir21 inh -4.8
COC(CNc1nc(SC)nc2sc3c(c12)CCN(C)C3)OC	none
O=[N+]([O-])c1ccc(N2CCN(CCOc3nonc3-c3ccccc3)CC2)c(Cl)c1	TRPC4 PAM 17
Cc1ccc(-c2cc(Cc3ccccc3)c(=O)[nH]n2)cc1	none
CC(=O)NC(Cc1ccccc1C)C(=O)NC1CCN(C(=O)c2cccc(C)c2)CC1 (stereo not given)	none
Cc1cccc(C(=O)NC(=S)NNC(=O)COc2c(C)cccc2C)c1	TRPC4 agonist 102
